Assay results taken from ChEMBL document CHEMBL1146596, “New lupane derived compounds with pro-apoptotic activity in cancer cells: synthesis and structure-activity relationships” (2003).

Key:
[1] = test system: U-87 MG; experiment: Tested for cytotoxicity against human glioblastoma U87MG cell line; format: functional, U-87MG ATCC
Summary of the method: (§1)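 Cells were kept in DMEM/RPMI 1640 with 10% fetal calf serum, 2 mM glutamine and antibiotics. They were seeded at 2500–30 000 cells/well according to growth characteristics and preincubated 24 h at 37 °C, 5% CO2. Four-fold compound dilutions were tested in duplicate for 72 h. MTT was then added for 1–4 h, the formazan was dissolved in 10% SDS (pH 5.5) overnight, and OD was read at 540 nm. Survival was taken relative to mean control, and TCS50 was derived from dose–response curves.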

[2] = test system: MDA-MB-238; experiment: Tested for cytotoxicity against human breast cancer MDA-MB-238 cell line; format: functional; summary of the method: as §1
[3] = test system: K562; experiment: Tested for cytotoxicity against human […] leukemia K562-ARA-C cell line; format: functional; summary of the method: as §1
[4] = test system: OVCAR-3; experiment: Tested for cytotoxicity against human ovarian cancer OVCAR-3 cell line; format: functional; summary of the method: as §1
[5] = test system: SW-620; experiment: Tested for cytotoxicity against human colon cancer SW620 cell line; format: functional; summary of the method: as §1
[6] = test system: A549; experiment: Tested for cytotoxicity against human lung adenocarcinoma A549 cell line; format: functional; summary of the method: as §1
[7] = test system: DU-145; experiment: Tested for cytotoxicity against human prostate cancer DU145 cell line; format: functional; summary of the method: as §1
[8] = test system: HepG2; experiment: Tested for cytotoxicity against human hepatocellular carcinoma HepG2 cell line; format: functional; summary of the method: as §1
[9] = test system: SAOS-2; experiment: Tested for cytotoxicity against human […] Saos2 cell line; format: functional; summary of the method: as §1
[10] = test system: B16; experiment: Tested for cytotoxicity against mouse melanoma B16 cell line; format: functional; summary of the method: as §1
[11] = test system: CCRF-CEM; experiment: Tested for cytotoxicity against human T-lymphoblastic leukemia CEM cell line; format: functional; summary of the method: as §1
[12] = test system: K562; experiment: Tested for cytotoxicity against human […] leukemia K562-FLU D-CEM cell line; format: functional
Summary of the method: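 Cytotoxicity by MTT in fludarabine-resistant K562 subline (K562-FLUD), cultured in DMEM/RPMI 1640 with 10% fetal calf serum. Cells seeded at 2500–30 000/well, preincubated 24 h at 37 °C, 5% CO2. Fourfold dilutions in duplicate, 72 h exposure. MTT 1–4 h, formazan dissolved in 10% SDS overnight, OD 540 nm. Survival relative to control; TCS50 taken from dose–response curves.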

[13] = test system: CEM-VCR 1/F3; experiment: Tested for cytotoxicity against human T-lymphoblastic leukemia CEM-VCR 1/F3 cell line; format: functional; summary of the method: as §1
[14] = test system: CEM-DNR; experiment: Tested for cytotoxicity against human T-lymphoblastic leukemia CEM-DNR bulk cell line; format: functional; summary of the method: as §1
[15] = test system: HT-29; experiment: Tested for cytotoxicity against human colon cancer HT-29 cell line; format: functional; summary of the method: as §1
[16] = test system: CEM-DNR; experiment: Tested for cytotoxicity against human T-lymphoblastic leukemia CEM-DNR 1/C2 cell line; format: functional; summary of the method: as §1
[17] = test system: MCF7; experiment: Tested for cytotoxicity against human breast cancer MCF-7 cell line; format: functional; summary of the method: as §1
[18] = organism: Homo sapiens; experiment: Tested for cytotoxicity against human normal lymphocytes; format: functional; summary of the method: as §1
[19] = test system: CEM-VCR; experiment: Tested for cytotoxicity against human T-lymphoblastic leukemia CEM-VCR bulk cell line; format: functional; summary of the method: as §1
[20] = test system: B16; experiment: Tested for cytotoxicity against mouse melanoma B16F cell line; format: functional; summary of the method: as §1
[21] = test system: CCRF-CEM; experiment: Cytotoxicity against chemosensitive CEM-T lymphoblastc leukemia cell line.; format: functional, Homo sapiens; summary of the method: as §1
[22] = test system: LNCaP; experiment: Tested for cytotoxicity against human prostate cancer LNCaP cell line; format: functional; summary of the method: as §1
[23] = test system: SK-MEL3; experiment: Tested for cytotoxicity against human melanoma MEL-3 cell line; format: functional; summary of the method: as §1
[24] = test system: CEM-VCR 1/D/5; experiment: Tested for cytotoxicity against human T-lymphoblastic leukemia CEM-VCR 1/D5 cell line; format: functional; summary of the method: as §1
[25] = test system: BT-549; experiment: Tested for cytotoxicity against human breast cancer BT549 cell line; format: functional; summary of the method: as §1
[26] = test system: K562; experiment: Tested for cytotoxicity against human […] leukemia K562-CdA cell line; format: functional; summary of the method: as §1
[27] = test system: NIH3T3; experiment: Tested for cytotoxicity against mouse immortalized fibroblast NIH3T3 cell line; format: functional; summary of the method: as §1
[28] = test system: Caco-2; experiment: Tested for cytotoxicity against human colon cancer Caco-2 cell line; format: functional; summary of the method: as §1
[29] = test system: K562; experiment: Tested for cytotoxicity against human […] leukemia K562 cell line; format: functional; summary of the method: as §1
[30] = test system: K562; experiment: Tested for cytotoxicity against human […] leukemia K562-GEM cell line; format: functional; summary of the method: as §1
[31] = test system: U2OS; experiment: Tested for cytotoxicity against human osteosarcoma U2OS cell line; format: functional; summary of the method: as §1

Structure (SMILES)	TCS50 [1]	TCS50 [2]	TCS50 [3]	TCS50 [4]	TCS50 [5]	TCS50 [6]	TCS50 [7]	TCS50 [8]	TCS50 [9]	TCS50 [10]	TCS50 [11]	TCS50 [12]	TCS50 [13]	TCS50 [14]	TCS50 [15]	TCS50 [16]	TCS50 [17]	TCS50 [18]	TCS50 [19]	TCS50 [20]	other results
C=C(C=O)[C@@H]1CC[C@]2(C(=O)O)CC[C@]3(C)[C@H](CC[C@@H]4[C@@]5(C)CC[C@H](OC(C)=O)C(C)(C)[C@@H]5CC[C@]43C)C12 (stereo partly drawn)	98.3 µM	2.37 µM	1.59 µM	2.59 µM	5.86 µM	43.27 µM	2.75 µM	7.12 µM	4.8 µM	9.32 µM	4 µM	1.27 µM	5.94 µM	3.26 µM	12.31 µM	1.58 µM	4.3 µM	24.9 µM	6.95 µM	12.4 µM	TCS50 [21]: 4 µM; TCS50 [22]: 3.55 µM; TCS50 [23]: 3.68 µM; TCS50 [24]: 7.82 µM; TCS50 [25]: 6.28 µM; TCS50 [26]: 2.13 µM; TCS50 [27]: 15.7 µM; TCS50 [28]: 7.72 µM; TCS50 [29]: 15.12 µM; TCS50 [30]: 2.36 µM; TCS50 [31]: 3.94 µM
CC(=O)OC[C@@]1(C(=O)O)CC[C@]2(C)[C@H](CC[C@@H]3[C@@]4(C)CC[C@H](OC(C)=O)C(C)(C)[C@@H]4CC[C@]32C)C1=O	1.85 µM	1.35 µM	0.63 µM	0.9 µM	1.22 µM	2.8 µM	0.84 µM	1.67 µM	1.78 µM	0.43 µM	1 µM	0.35 µM	3.27 µM	1.05 µM	3.57 µM	0.61 µM	2.3 µM	12.5 µM	2.51 µM	4.66 µM	TCS50 [21]: 1 µM; TCS50 [22]: 1.12 µM; TCS50 [23]: 1.28 µM; TCS50 [24]: 2.93 µM; TCS50 [25]: 2.03 µM; TCS50 [26]: 0.28 µM; TCS50 [27]: 7.21 µM; TCS50 [28]: 2.97 µM; TCS50 [29]: 0.19 µM; TCS50 [30]: 0.94 µM; TCS50 [31]: 1.53 µM
COC(=O)[C@@]12CC[C@]3(C)[C@H](CC[C@@H]4[C@@]5(C)CC[C@H](OC(C)=O)C(C)(C)[C@@H]5CC[C@]43C)C1=C(C(C)C)C(=O)C2=O	23.8 µM	3.28 µM	6.42 µM	4.65 µM	5.89 µM	6.7 µM	1.98 µM	5.14 µM	7.9 µM	35.4 µM	4.4 µM	4.85 µM	38.3 µM	5.18 µM	5.23 µM	10.3 µM	12.9 µM	85.3 µM	28.2 µM	67.9 µM	TCS50 [21]: 4.4 µM; TCS50 [22]: 3.26 µM; TCS50 [23]: 5.86 µM; TCS50 [24]: 12.5 µM; TCS50 [25]: 15.3 µM; TCS50 [26]: 5.17 µM; TCS50 [27]: 96.8 µM; TCS50 [28]: 8.13 µM; TCS50 [29]: 1.85 µM; TCS50 [30]: 5.04 µM; TCS50 [31]: 4.28 µM
C=C(C)[C@@H]1CC[C@]2(C(=O)O)CC[C@]3(C)[C@H](CC[C@@H]4[C@@]5(C)CC[C@H](O)C(C)(C)[C@@H]5CC[C@]43C)[C@@H]12 [BETULINIC ACID]	>228 µM	195 µM	>250 µM	164 µM	>250 µM	79.3 µM	241 µM	3.61 µM	>250 µM	30.5 µM	>250 µM	>250 µM	19.1 µM	>250 µM	>250 µM	>250 µM	194 µM	>250 µM	68.5 µM	4.6 µM	TCS50 [21]: 20 µM; TCS50 [22]: 244 µM; TCS50 [23]: 2.65 µM; TCS50 [24]: 24.1 µM; TCS50 [25]: >250 µM; TCS50 [26]: >250 µM; TCS50 [27]: >250 µM; TCS50 [29]: 53.9 µM; TCS50 [30]: 101 µM; TCS50 [31]: >250 µM
